# Laboratory results: PubChem BioAssay AID2052 (NMMLSC, 2009)
# About 220 (0.067%) of roughly 330,000 compounds were called active.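 Rule for the calls: active = response, share of CD8 T cells binding vesicles, and their 90th percentile fluorescence all below set limits (cut at about 80% in these data, passing the limit was not always enough); inactive = the rest, inconclusive results apart.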 The entries come from a sample that favours actives as a whole.
# Assay: murine CD8 T cell vesicle adhesion modulation – mouse 2C CD8+ T cells, flow cytometry, primary screen (AID 2052);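 for double positive events: binding gate set so that unloaded-vesicle control wells show 10% double positive cells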;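 for response (vesicle binding): values below 100% mean blocked vesicle binding to the CD8+ T cells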
# Conditions: 2C CD8+ T cell-vesicle binding, at 7 µM, stronger effect = lower value; double positive events: measured here: CD8+ vesicle-bound cell fraction
# Summary of the method: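 Test system: purified 2C TCR transgenic mouse naive CD8+ T cells. Probe or stimulus: QL9-peptide-loaded Drosophila micro-vesicles bearing Ld, ICAM-1 and B7-1. Incubation: binding step 1.5 h, 37 °C, antibody labelling 20 min, ice. Measured by: flow cytometry of vesicle-bound cells.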
SMILES,double positive events [%],response (vesicle binding)
COc1ccccc1CNC(=O)c1ccc(N(C)S(=O)(=O)c2ccc(C)cc2)cc1,2,94% (inactive)
CCOc1ccc(CCNC(=O)COC(=O)C2CCN(c3ccc(C(F)(F)F)cn3)CC2)cc1OCC,38.6,818% (inactive)
CCc1ccc(CNC(=O)C2CCN(c3nnc(C)c4c(C)n(-c5ccc(C)cc5)nc34)CC2)cc1,10.5,623% (inactive)
COC(=O)C(C(=O)Nc1cccc(C)n1)C1CCCCCC1 (stereo not given),44.3,158% (inactive)
Cc1ccc(-c2csc(NC(=O)C3=COCCO3)n2)cc1C,20.8,138% (inactive)
CCCN=C1NC(=O)C(CC(=O)NCCc2ccc(OC)c(OC)c2)S1 (stereo not given),39.4,112% (inactive)
CN(CCc1cnn(C)c1)Cc1cn(C)nc1-c1ccccc1F,31.2,291% (inactive)
CC(C)N1CCC(NC(=O)Nc2ccccc2)CC1,60.7,257% (inactive)
CCOC(=O)c1ccccc1NC(=S)N1CCC(C(N)=O)CC1,33.7,285% (inactive)
Cc1ccc(N2CC(C(=O)NCCS(=O)(=O)N3CCN(c4ccccc4)CC3)CC2=O)cc1 (stereo not given),11,383% (inactive)
CC1CCN(c2ccc(S(=O)(=O)Nc3cc(C(=O)O)cc(C(=O)O)c3)cc2[N+](=O)[O-])CC1,24.9,234% (inactive)
O=C1C(=O)N(CCN2CCOCC2)C(c2cccc(Cl)c2)/C1=C(/O)c1ccc2c(c1)OCO2 (stereo not given),10.1,653% (inactive)
O=C(Nc1ccc(CSc2ccccc2)cc1)c1ccc(CN2CCOCC2)cc1,48.3,264% (inactive)
Cc1nn(Cc2ccc(C(=O)N3N=C(C(F)F)CC3(O)C(F)F)cc2)c(C)c1[N+](=O)[O-] (stereo not given),36.3,446% (inactive)
O=C(c1ccco1)N1CCN(C(=O)C2c3ccccc3Oc3ccccc32)CC1,0,0% (active)
Cc1c(NC(=O)CN2C(=O)C(=O)N(Cc3ccccc3)C2=O)c(=O)n(-c2ccccc2)n1C,54.7,606% (inactive)
NS(=O)(=O)c1cc(Cl)c(Cl)c(S(N)(=O)=O)c1,42.1,570% (inactive)
CCCC(CCC(=O)OC)(C(=O)OCC)c1csc(N)n1 (stereo not given),19.7,485% (inactive)
Cc1ccc(Cl)c(OCC(=O)N(C)CC(=O)Nc2ccc(N3CCOCC3)cc2)c1,61.8,424% (inactive)
Cn1nnc(NC(=S)NC(=O)c2ccccc2)n1,30.5,556% (inactive)
